Results reported in ChEMBL document CHEMBL4304819, “Natural product pectolinarigenin exhibits potent anti-metastatic activity in colorectal carcinoma cells in vitro and in vivo” (2019).
Active and inactive are the calls of the source. The rule behind the calls is not given here.

Tests used:
CT26 [1] = assay: Antitumor activity against mouse CT26 cells allografted in Balb/c mouse assessed as inhibition of Ki-67 positive cells in tumour tissue at 25 to 50 mg/kg, ip administered daily for 14 days starting from 6 days post implantation by immunohistochemical analysis; type: functional, organism-based
In short: (§1)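 Female BALB/c mice (6–8 weeks) injected ip with 5 × 10^5 CT26 cells; from day 6, randomized (eight per group) to ip vehicle, 25 or 50 mg/kg once daily for 14 days. Abdominal circumference and body weight every 3 days; abdominal nodules counted by eye and weighed; spleens assessed; paraffin tumour sections immunostained (Ki-67, MMP-9, p-Stat3) with DAB detection.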

CT26 [2] = assay: Antimetastatic activity against mouse CT26 cells allografted in Balb/c mouse assessed as decrease in CD11b-positive/Gr1-positive myeloid cells level in tumour at 25 mg/kg, ip administered daily for 14 days starting from 6 days post implantation flow cytometric analysis (reference value: 10 %); type: functional; parameters: scale not given: the % may be the effect or the level left
CT26 [3] = assay: Induction of apoptosis in mouse CT26 cells assessed as early apoptotic cells at 10 uM after 48 hrs by Annexin V-FITC/propidium iodide staining-based flow cytometric analysis (reference value: 2.84 %); type: functional
In short: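 CT26 cells seeded at 1–2 × 10^5 per well in six-well plates for 24 h, then exposed to PEC (0–40 μM) for 24 or 48 h. Cells harvested, washed twice in cold PBS, stained with Annexin V-FITC/PI and read by flow cytometry. Early apoptotic = Annexin V+ only; late apoptotic = Annexin V+/PI+. Mean ± SD of three experiments.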

CT26 [4] = assay: Antimetastatic activity against mouse CT26 cells allografted in Balb/c mouse assessed as reduction in abdominal circumference at 25 to 50 mg/kg, ip administered daily for 14 days starting from 6 days post implantation; type: functional, organism-based; in short: as §1
CT26 [5] = assay: Induction of apoptosis in mouse CT26 cells assessed as nuclear fragmentation up to 40 uM after 48 hrs by Hoechst 33258 staining-based fluorescent microscopic analysis; type: functional, cell-based
In short: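 CT26 cells plated at 1–2 × 10^5 per well on 18-mm coverslips in six-well plates for 24 h, then treated 48 h with PEC. Washed in cold PBS, fixed 15 min in 4% paraformaldehyde, stained with Hoechst 33258 (5 μg/ml). Nuclear morphology viewed by fluorescence microscopy (10×); positive cells counted, mean ± SD of three experiments.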

CT26 [6] = assay: Antimetastatic activity against mouse CT26 cells allografted in Balb/c mouse assessed as reduction in splenomegaly at 25 to 50 mg/kg, ip administered daily for 14 days starting from 6 days post implantation; type: functional, organism-based; in short: as §1
CT26 [7] = assay: Induction of apoptosis in mouse CT26 cells assessed as increase in Bax/Bcl2 protein ratio up to 40 uM after 48 hrs by Western blot analysis; type: functional, cell-based
In short: (§2)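 CT26 cells exposed 48 h to PEC at 0, 10, 20 and 40 μM, washed twice in cold PBS, lysed in RIPA. Protein measured by Lowry and equalized, run on SDS-PAGE, blotted to PVDF. Blocked 1 h at 37 °C, primary antibodies (Bax, Bcl-2, pro-caspase-3, cleaved caspase-3) overnight at 4 °C, secondary 1 h, ECL detection, densitometry.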

CT26 [8] = assay: Induction of apoptosis in mouse CT26 cells assessed as increase in cleaved caspase-3 expression after 48 hrs by Western blot analysis; type: functional, cell-based; in short: as §2

COc1ccc(-c2cc(=O)c3c(O)c(OC)c(O)cc3o2)cc1 [PECTOLINARIGENIN]
inhibition (CT26 [1]): Active
Activity (CT26 [2]): 7.4%
Activity (CT26 [3]): 3.57%
Activity (CT26 [4]): Active
Activity (CT26 [5]): Active
Activity (CT26 [6]): Active
Activity (CT26 [7]): Active
Activity (CT26 [8]): Dose-dependent effect
